Bioassay records (PubChem BioAssay)
Only some compounds are listed: those with a hit (about 2.3% of all), similar ones and a draw of the others.
TRPC6 act: activates the mouse TRPC6 cation channel. Q61143. HEK293-TRPC6 membrane potential dye fluorescence; hits give high values. B-score at 10 µM. 310,000 tested, 0.13% active;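 active = B-score of the integrated fluorescence ratio above library mean plus 3 SD, and starting fluorescence ratio within library mean plus 5 SD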;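 also: higher score means more depolarization so channel activation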
TRPC6 inhibitor: mouse TRPC6 channel inhibition; HEK293-TRPC6, membrane potential dye, ACh-evoked depolarization; hits give low values; B-score at 10 µM; 310,000 tested, 1.1% active;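 active = B-score under library mean minus 3 SD, initial fluorescence not abnormally high, positive integrated signal ratio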;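 also: B-score derived from integrated fluorescence ratio over the kinetic read; more negative B-score means stronger inhibition of depolarization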
TRPC4 act: activators of mouse TRPC4 channel. AID 2237. HEK293 TRPC4beta/mu-opioid, Fluo4 calcium fluorescence; hits give high values. B-score at 10 µM. 310,000 tested, 0.49% active;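 active = B-score above 5 SD of library B-scores, and initial fluorescence ratio not above library mean plus 5 SD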;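 also: positive B-score marks a calcium rise read as TRPC4 activation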
Target sequence (Q9QUQ5 whole entry, looked up): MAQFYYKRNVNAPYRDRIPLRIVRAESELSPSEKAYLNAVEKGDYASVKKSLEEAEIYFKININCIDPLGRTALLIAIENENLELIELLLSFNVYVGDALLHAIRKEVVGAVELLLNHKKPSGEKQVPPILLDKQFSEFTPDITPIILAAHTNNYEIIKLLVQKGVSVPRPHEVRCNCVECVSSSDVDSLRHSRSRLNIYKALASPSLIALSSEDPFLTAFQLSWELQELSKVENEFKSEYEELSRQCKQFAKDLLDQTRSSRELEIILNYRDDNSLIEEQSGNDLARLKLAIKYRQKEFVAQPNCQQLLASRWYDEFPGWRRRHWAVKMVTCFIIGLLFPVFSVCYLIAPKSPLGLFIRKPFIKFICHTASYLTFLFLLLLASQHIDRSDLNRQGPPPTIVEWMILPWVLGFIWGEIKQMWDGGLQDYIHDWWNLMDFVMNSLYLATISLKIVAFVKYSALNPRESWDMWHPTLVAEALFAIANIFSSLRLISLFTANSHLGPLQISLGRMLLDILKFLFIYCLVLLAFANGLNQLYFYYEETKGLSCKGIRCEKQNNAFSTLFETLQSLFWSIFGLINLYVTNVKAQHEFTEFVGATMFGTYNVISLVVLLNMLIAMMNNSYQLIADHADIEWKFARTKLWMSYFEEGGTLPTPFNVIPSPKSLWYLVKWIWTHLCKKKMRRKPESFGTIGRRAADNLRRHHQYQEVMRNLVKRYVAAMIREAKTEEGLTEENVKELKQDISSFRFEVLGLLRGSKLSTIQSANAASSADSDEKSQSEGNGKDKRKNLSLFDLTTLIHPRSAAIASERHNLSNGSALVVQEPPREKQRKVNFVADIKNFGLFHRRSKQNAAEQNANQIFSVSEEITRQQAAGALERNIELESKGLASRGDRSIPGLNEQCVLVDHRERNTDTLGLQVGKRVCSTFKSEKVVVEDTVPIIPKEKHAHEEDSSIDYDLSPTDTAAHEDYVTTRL
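Assay system: HEK293 stable line with TRPC4beta plus mu-opioid receptor. Times: dye 45 min RT, read 110 s. Measured by: kinetic Fluo4 calcium fluorescence. Measure: B score of integrated ratio. Controls: assay buffer as low control, maximal DAMGO as high control.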
TRPC4 potent: allosteric potentiators of mouse TRPC4 channel; Q9QUQ5; HEK293 TRPC4beta/mu-opioid, DAMGO EC20, Fluo-4 Ca2+ flux; hits give high values; B-score at 10 µM; 310,000 tested, 0.42% active; AID 2227;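 active = B-score of calcium response area above 5 SD of library B-scores, with initial fluorescence ratio within 5 SD of library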;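 also: B-score of integrated fluorescence ratio over time as area under calcium response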
TRPC4 inh: blocks the mouse TRPC4 cation channel | Q9QUQ5 | 300,000 tested, 0.39% active | B-score at 10 µM | HEK293 TRPC4beta/mu-opioid, DAMGO-evoked Fluo4 calcium flux; hits give low values;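 active = B-score over 3 SD under the library average, no early fluorescence shift, positive overall ratio signal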
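Assay system: Stable TRPC4beta/mu-opioid receptor HEK293 cells | Reagent: DAMGO in two steps, submaximal then maximal | Compound dosing: Single concentration per test compound | Signal: Fluo4 Ca2+ flux fluorescence | Evaluation: Per-well B score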
An asterisk follows results filed as active.

For COc1ccccc1CC(Cc1nc2ccccc2[nH]1)c1nc2ccccc2[nH]1 (stereo not given) the results were TRPC6 act inactive, TRPC6 inhibitor inactive, TRPC4 act inactive, TRPC4 potent inactive and TRPC4 inh -6*.
CC1CCCN(CCCNC(=O)c2coc3nc4ccccc4nc23)C1 (stereo not given) was read as TRPC6 act inactive, TRPC6 inhibitor inactive, TRPC4 act inactive, TRPC4 potent inactive and TRPC4 inh inactive.
`Cn1c(=O)c2c(nc(SCCN3CCOCC3)n2Cc2ccc(F)cc2)n(C)c1=O` gave TRPC6 act inactive, TRPC6 inhibitor inactive, TRPC4 act inactive, TRPC4 potent inactive and TRPC4 inh inactive.
O=C(COc1ccc([N+](=O)[O-])cc1)NNC(=O)Nc1ccccc1F was read as TRPC6 act inactive, TRPC6 inhibitor inactive, TRPC4 act inactive, TRPC4 potent inactive and TRPC4 inh inactive.
For CCCOc1ccc(CCCN=C(N)N)cc1Cl the results were TRPC6 act inactive, TRPC6 inhibitor inactive, TRPC4 act 53*, TRPC4 potent inactive and TRPC4 inh inactive.
Cc1cc(NC(=O)CSc2nnc(CNC(=O)c3c(F)cccc3F)o2)no1 was read as TRPC6 act inactive, TRPC6 inhibitor inactive, TRPC4 act inactive, TRPC4 potent inactive and TRPC4 inh inactive.
Screening CCOCCCn1c(=NC(=O)c2cccs2)c(C#N)cc2c(=O)n3cccc(C)c3nc21 returned TRPC6 act inactive, TRPC6 inhibitor inactive, TRPC4 act inactive, TRPC4 potent inactive and TRPC4 inh inactive.
For NC(=O)c1nsc(C(=O)N(Cc2ccc(F)cc2)C(C(=O)NC2CCCC2)c2ccco2)c1N (stereo not given) the results were TRPC6 act inactive, TRPC6 inhibitor inactive, TRPC4 act inactive, TRPC4 potent inactive and TRPC4 inh -7*.
O=C(N/C=C\n1cnc2cc(C(F)(F)F)ccc21)c1ccc([N+](=O)[O-])cc1 was read as TRPC6 act inactive, TRPC6 inhibitor inactive, TRPC4 act inactive, TRPC4 potent inactive and TRPC4 inh inactive.
CCC(C)NCCC(=O)Nc1ccc(Cl)c(S(=O)(=O)Nc2ccc(Cl)cc2)c1 (stereo not given) was read as TRPC6 act inactive, TRPC6 inhibitor inactive, TRPC4 act inactive, TRPC4 potent 11* and TRPC4 inh inactive.
C=CCSc1nc2c(c(=O)[nH]c(=O)n2C)n1C/C=C(/C)Cl was read as TRPC6 act inactive, TRPC6 inhibitor inactive, TRPC4 act inactive, TRPC4 potent inactive and TRPC4 inh -7*.
Screening c1ccc2c(c1)nc1n2CCN1CCN1CCCC1 returned TRPC6 act inactive, TRPC6 inhibitor inactive, TRPC4 act inactive, TRPC4 potent inactive and TRPC4 inh inactive.
Screening O=C(N/N=C/c1ccco1)C1COc2ccccc2O1 (stereo not given) returned TRPC6 act inactive, TRPC6 inhibitor inactive, TRPC4 act 111*, TRPC4 potent inactive and TRPC4 inh inactive.
For COc1ccc(N2CCN(C(=O)CCCn3c(=O)[nH]c4cc(Cl)ccc4c3=O)CC2)cc1 the results were TRPC6 act inactive, TRPC6 inhibitor inactive, TRPC4 act inactive, TRPC4 potent inactive and TRPC4 inh -6*.
For COc1cc(C(=O)NNC(=S)NC(=O)c2ccccc2C)cc(OC)c1OC the results were TRPC6 act inactive, TRPC6 inhibitor inactive, TRPC4 act inactive, TRPC4 potent inactive and TRPC4 inh inactive.
Screening NS(=O)(=O)c1ccc(NC(=O)c2ccc(F)cc2F)c(NC(=O)c2ccc(F)cc2F)c1 returned TRPC6 act inactive, TRPC6 inhibitor inactive, TRPC4 act inactive, TRPC4 potent inactive and TRPC4 inh inactive.
For O=C(O)c1ccc(N=N/C(=N\Nc2ccc(C(=O)O)cc2)c2ccccc2)cc1 the results were TRPC6 act inactive, TRPC6 inhibitor inactive, TRPC4 act inactive, TRPC4 potent inactive and TRPC4 inh inactive.
`O=C(CCN1CCN(Cc2ccccc2)CC1)Nc1ccc(OCc2ccccc2)cc1` gave TRPC6 act inactive, TRPC6 inhibitor inactive, TRPC4 act inactive, TRPC4 potent 15* and TRPC4 inh inactive.
Screening NC(=O)C(c1ccc(Cl)cc1Cl)c1ncc(C(F)(F)F)cc1Cl (stereo not given) returned TRPC6 act inactive, TRPC6 inhibitor inactive, TRPC4 act inactive, TRPC4 potent 14* and TRPC4 inh inactive.
`CC(C)CCN1CCN(Cc2ccsc2)CC1CCO` (stereo not given) gave TRPC6 act inactive, TRPC6 inhibitor inactive, TRPC4 act inactive, TRPC4 potent inactive and TRPC4 inh -8*.
`O=C1CCC(C(=O)N2CCCCO2)CN1Cc1cccc(F)c1` (stereo not given) gave TRPC6 act inactive, TRPC6 inhibitor inactive, TRPC4 act inactive, TRPC4 potent inactive and TRPC4 inh inactive.
For Cc1cc(Cl)c2oc(C(=O)N(C)Cc3cc(C)[nH]n3)c(C)c2c1 the results were TRPC6 act inactive, TRPC6 inhibitor inactive, TRPC4 act inactive, TRPC4 potent inactive and TRPC4 inh inactive.
For CC(C)c1ccc(N(CC(=O)NCc2cccnc2)S(=O)(=O)c2ccccc2)cc1 the results were TRPC6 act inactive, TRPC6 inhibitor inactive, TRPC4 act inactive, TRPC4 potent inactive and TRPC4 inh inactive.
For O=C(CCNC(=O)c1ccc(Br)cc1)Nc1ccccc1N1CCCCC1 the results were TRPC6 act inactive, TRPC6 inhibitor inactive, TRPC4 act inactive, TRPC4 potent inactive and TRPC4 inh -6*.
Cc1cc(NCc2ccccc2)nc(N2CCOCC2)n1 was read as TRPC6 act inactive, TRPC6 inhibitor inactive, TRPC4 act inactive, TRPC4 potent inactive and TRPC4 inh -6*.
`Cc1cc(/C=c2\sc3nc4ccccc4n3c2=O)c(C)n1-c1ccc(C(=O)O)cc1` gave TRPC6 act inactive, TRPC6 inhibitor inactive, TRPC4 act inactive, TRPC4 potent inactive and TRPC4 inh inactive.
For O=C(Nc1cccc(Cl)c1)c1ccc(-n2cncn2)c([N+](=O)[O-])c1 the results were TRPC6 act inactive, TRPC6 inhibitor -5.5*, TRPC4 act inactive, TRPC4 potent inactive and TRPC4 inh inactive.
CN1CCN(C(=O)c2cccc(S(=O)(=O)N3CCCCC3)c2)CC1 was read as TRPC6 act inactive, TRPC6 inhibitor inactive, TRPC4 act inactive, TRPC4 potent inactive and TRPC4 inh inactive.
`CCOC(=O)CN1C(=O)C(=O)N(Cc2cccc(C)c2)C1=O` gave TRPC6 act inactive, TRPC6 inhibitor inactive, TRPC4 act inactive, TRPC4 potent inactive and TRPC4 inh inactive.
O=C(CCN1CCCCC1=O)NC1CCCN(Cc2ccc(Cl)cc2)C1 (stereo not given) was read as TRPC6 act inactive, TRPC6 inhibitor inactive, TRPC4 act inactive, TRPC4 potent 14* and TRPC4 inh inactive.
Screening COc1ccc(-c2nnc3sc(-c4ccccn4)nn23)cc1 returned TRPC6 act inactive, TRPC6 inhibitor inactive, TRPC4 act inactive, TRPC4 potent inactive and TRPC4 inh inactive.
